Assay results as given in ChEMBL document CHEMBL1287651, “Synthesis and in vitro antibacterial activity of fluoroquinolone derivatives containing 3-(N'-alkoxycarbamimidoyl)-4-(alkoxyimino) pyrrolidines” (2010).
Values after ≈ are worked out from the molar mass of the structure shown.

Tests used:
Assay type in all cases: functional
Staphylococcus aureus [1] = assay: Antibacterial activity against Staphylococcus aureus ATCC […] after 18 to 24 hrs by twofold serial dilution method
Procedure, shortened: (§1)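 MIC determined by the standard twofold serial dilution method on agar media, screening against Gram-positive and Gram-negative strains. Levofloxacin and gemifloxacin were run alongside as reference drugs.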

Staphylococcus aureus [2] = assay: Antibacterial activity against methicillin-resistant Staphylococcus aureus 08-1 after 18 to 24 hrs by twofold serial dilution method
Procedure, shortened: (§2)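 Standard twofold serial agar dilution method on agar media for MIC determination. Screened against representative Gram-positive and Gram-negative strains. Levofloxacin and GMFX served as control drugs.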

Staphylococcus aureus [3] = assay: Antibacterial activity against methicillin-sensitive Staphylococcus aureus 08-2 after 18 to 24 hrs by twofold serial dilution method; procedure, shortened: as §2
[4] = test system: Staphylococcus epidermidis; assay: Antibacterial activity against methicillin-resistant Staphylococcus epidermidis 09-2 after 18 to 24 hrs by twofold serial dilution method; procedure, shortened: as §2
[5] = test system: Staphylococcus epidermidis; assay: Antibacterial activity against methicillin-resistant Staphylococcus epidermidis 09-3 after 18 to 24 hrs by twofold serial dilution method; procedure, shortened: as §2
[6] = test system: Staphylococcus epidermidis; assay: Antibacterial activity against methicillin-resistant Staphylococcus epidermidis 09-4 after 18 to 24 hrs by twofold serial dilution method; procedure, shortened: as §2
[7] = test system: Staphylococcus epidermidis; assay: Antibacterial activity against methicillin-sensitive Staphylococcus epidermidis 09-3 after 18 to 24 hrs by twofold serial dilution method; procedure, shortened: as §2
[8] = test system: Staphylococcus epidermidis; assay: Antibacterial activity against methicillin-sensitive Staphylococcus epidermidis 09-6 after 18 to 24 hrs by twofold serial dilution method; procedure, shortened: as §2
Streptococcus pneumoniae [9] = assay: Antibacterial activity against Streptococcus pneumoniae 08-2 after 18 to 24 hrs by twofold serial dilution method; procedure, shortened: as §1
Streptococcus pneumoniae [10] = assay: Antibacterial activity against Streptococcus pneumoniae 08-4 after 18 to 24 hrs by twofold serial dilution method; procedure, shortened: as §1
Enterococcus faecium [11] = assay: Antibacterial activity against Enterococcus faecium 08-2 after 18 to 24 hrs by twofold serial dilution method; procedure, shortened: as §1
Enterococcus faecium [12] = assay: Antibacterial activity against Enterococcus faecium 08-7 after 18 to 24 hrs by twofold serial dilution method; procedure, shortened: as §1
Enterococcus faecalis [13] = assay: Antibacterial activity against Enterococcus faecalis 08-10 after 18 to 24 hrs by twofold serial dilution method; procedure, shortened: as §1
Enterococcus faecalis [14] = assay: Antibacterial activity against Enterococcus faecalis 08-12 after 18 to 24 hrs by twofold serial dilution method; procedure, shortened: as §1
Escherichia coli [15] = assay: Antibacterial activity against Escherichia coli ATCC 25922 after 18 to 24 hrs by twofold serial dilution method; procedure, shortened: as §1
Escherichia coli [16] = assay: Antibacterial activity against Escherichia coli 08-21 after 18 to 24 hrs by twofold serial dilution method; procedure, shortened: as §1
Escherichia coli [17] = assay: Antibacterial activity against Escherichia coli 08-22 after 18 to 24 hrs by twofold serial dilution method; procedure, shortened: as §1
Klebsiella pneumoniae [18] = assay: Antibacterial activity against Klebsiella pneumoniae 09-21 after 18 to 24 hrs by twofold serial dilution method; procedure, shortened: as §1
Klebsiella pneumoniae [19] = assay: Antibacterial activity against Klebsiella pneumoniae 09-22 after 18 to 24 hrs by twofold serial dilution method; procedure, shortened: as §1
Klebsiella pneumoniae [20] = assay: Antibacterial activity against Klebsiella pneumoniae 09-23 after 18 to 24 hrs by twofold serial dilution method; procedure, shortened: as §1
Pseudomonas aeruginosa [21] = assay: Antibacterial activity against Pseudomonas aeruginosa ATCC 27853 after 18 to 24 hrs by twofold serial dilution method; procedure, shortened: as §1
Pseudomonas aeruginosa [22] = assay: Antibacterial activity against Pseudomonas aeruginosa 09-32 after 18 to 24 hrs by twofold serial dilution method; procedure, shortened: as §1
Pseudomonas aeruginosa [23] = assay: Antibacterial activity against Pseudomonas aeruginosa 09-33 after 18 to 24 hrs by twofold serial dilution method; procedure, shortened: as §1
Pseudomonas aeruginosa [24] = assay: Antibacterial activity against Pseudomonas aeruginosa 09-34 after 18 to 24 hrs by twofold serial dilution method; procedure, shortened: as §1
Pseudomonas aeruginosa [25] = assay: Antibacterial activity against Pseudomonas aeruginosa 09-35 after 18 to 24 hrs by twofold serial dilution method; procedure, shortened: as §1

Row | Compound | MIC (Staphylococcus aureus [1]) | MIC (Staphylococcus aureus [2]) | MIC (Staphylococcus aureus [3]) | MIC [4] | MIC [5] | MIC [6] | MIC [7] | MIC [8] | MIC (Streptococcus pneumoniae [9]) | MIC (Streptococcus pneumoniae [10]) | MIC (Enterococcus faecium [11]) | MIC (Enterococcus faecium [12]) | MIC (Enterococcus faecalis [13]) | MIC (Enterococcus faecalis [14]) | MIC (Escherichia coli [15]) | MIC (Escherichia coli [16]) | MIC (Escherichia coli [17]) | MIC (Klebsiella pneumoniae [18]) | MIC (Klebsiella pneumoniae [19]) | MIC (Klebsiella pneumoniae [20]) | other results
1 | CCO/N=C1\CN(c2c(F)cc3c(=O)c(C(=O)O)cn(C4CC4)c3c2OC(F)F)CC1/C(N)=N\O (stereo not given) | 0.5 µg/mL (≈ 1.01 µM) | 0.25 µg/mL (≈ 0.503 µM) | 1 µg/mL (≈ 2.01 µM) | 1 µg/mL (≈ 2.01 µM) | 1 µg/mL (≈ 2.01 µM) | 1 µg/mL (≈ 2.01 µM) | 1 µg/mL (≈ 2.01 µM) | 0.25 µg/mL (≈ 0.503 µM) | 8 µg/mL (≈ 16.1 µM) | 8 µg/mL (≈ 16.1 µM) | > 128 µg/mL | > 128 µg/mL | > 128 µg/mL | > 128 µg/mL | 128 µg/mL (≈ 257 µM) | > 128 µg/mL | > 128 µg/mL | > 128 µg/mL | 8 µg/mL (≈ 16.1 µM) | > 128 µg/mL | MIC (Pseudomonas aeruginosa [21]): 128 µg/mL (≈ 257 µM); MIC (Pseudomonas aeruginosa [22]): 128 µg/mL (≈ 257 µM); MIC (Pseudomonas aeruginosa [23]): > 128 µg/mL; MIC (Pseudomonas aeruginosa [24]): > 128 µg/mL; MIC (Pseudomonas aeruginosa [25]): 128 µg/mL (≈ 257 µM)
2 | CCO/N=C1\CN(c2c(F)cc3c(=O)c(C(=O)O)cn(C4CC4)c3c2OC(F)F)CC1/C(N)=N\OC (stereo not given) | 0.125 µg/mL (≈ 0.244 µM) | 0.25 µg/mL (≈ 0.489 µM) | 0.25 µg/mL (≈ 0.489 µM) | 64 µg/mL (≈ 125 µM) | 0.25 µg/mL (≈ 0.489 µM) | 0.25 µg/mL (≈ 0.489 µM) | 0.125 µg/mL (≈ 0.244 µM) | 0.25 µg/mL (≈ 0.489 µM) | 64 µg/mL (≈ 125 µM) | 64 µg/mL (≈ 125 µM) | 64 µg/mL (≈ 125 µM) | 64 µg/mL (≈ 125 µM) | 32 µg/mL (≈ 62.6 µM) | 32 µg/mL (≈ 62.6 µM) | 16 µg/mL (≈ 31.3 µM) | 64 µg/mL (≈ 125 µM) | 64 µg/mL (≈ 125 µM) | 32 µg/mL (≈ 62.6 µM) | 32 µg/mL (≈ 62.6 µM) | 32 µg/mL (≈ 62.6 µM) | MIC (Pseudomonas aeruginosa [21]): 8 µg/mL (≈ 15.6 µM); MIC (Pseudomonas aeruginosa [22]): 64 µg/mL (≈ 125 µM); MIC (Pseudomonas aeruginosa [23]): 64 µg/mL (≈ 125 µM); MIC (Pseudomonas aeruginosa [24]): 64 µg/mL (≈ 125 µM); MIC (Pseudomonas aeruginosa [25]): 64 µg/mL (≈ 125 µM)
3 | CCO/N=C1\CN(c2c(F)cc3c(=O)c(C(=O)O)cn(C4CC4)c3c2OC(F)F)CC1/C(N)=N\OCC (stereo not given) | 1 µg/mL (≈ 1.9 µM) | 2 µg/mL (≈ 3.81 µM) | 64 µg/mL (≈ 122 µM) | 64 µg/mL (≈ 122 µM) | 64 µg/mL (≈ 122 µM) | > 128 µg/mL | > 128 µg/mL | > 128 µg/mL | > 128 µg/mL | > 128 µg/mL | > 128 µg/mL | > 128 µg/mL | > 128 µg/mL | 64 µg/mL (≈ 122 µM) | 128 µg/mL (≈ 244 µM) | > 128 µg/mL | > 128 µg/mL | > 128 µg/mL | 64 µg/mL (≈ 122 µM) | > 128 µg/mL | MIC (Pseudomonas aeruginosa [21]): 128 µg/mL (≈ 244 µM); MIC (Pseudomonas aeruginosa [22]): > 128 µg/mL; MIC (Pseudomonas aeruginosa [23]): > 128 µg/mL; MIC (Pseudomonas aeruginosa [24]): > 128 µg/mL; MIC (Pseudomonas aeruginosa [25]): > 128 µg/mL
